Source: ChEMBL document CHEMBL4304743, “Discovery of ( E)- N1-(3-Fluorophenyl)- N3-(3-(2-(pyridin-2-yl)vinyl)-1 H-indazol-6-yl)malonamide (CHMFL-KIT-033) as a Novel c-KIT T670I Mutant Selective Kinase Inhibitor for Gastrointestinal Stromal Tumors (GISTs)” (J Med Chem, 2019)
Activity calls are given as the source filed them. The rule behind the calls is not given here.

Columns and labels:
[1] = system: Mast/stem cell growth factor receptor Kit (Homo sapiens), P10721 [V559G]; assay: Inhibition of TEL fused c-KIT V559G mutant (unknown origin) transfected in mouse BAF3 cells assessed as growth inhibition after 72 hrs by CCK8 assay; type: cell-based
Outline: (§1)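 Tel-c-KIT-transformed BaF3 lines (IL-3 independent) kept in RPMI 1640 with 10% FBS, 2% L-glutamine and pen/strep. Cells at 1.5 to 5 × 10^4 cells/mL mixed with graded compound and incubated 72 h at 37 °C, 5% CO2. Viability by CCK-8 absorbance at 450 nm, normalized to DMSO. GI50 from dose–response fit.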

[2] = system: GISTT1; assay: Antiproliferative activity against human GISTT1 cells harboring c-KIT 560 to 578 deletion/T670I double mutant incubated for 72 hrs by CCK8 assay; type: functional; conditions: GISTT1, 72 h
Outline: (§2)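 Adherent GIST cells seeded at 1.5-5 × 10^4 cells/mL and left overnight at 37 °C, 5% CO2. Medium then replaced with medium holding serial compound dilutions; 72 h incubation. Viability by CCK-8, absorbance at 450 nm, normalized to DMSO control; GI50 from dose-response fit.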

[3] = target: Mast/stem cell growth factor receptor Kit (Homo sapiens, UniProt P10721); assay: Inhibition of wild type TEL fused c-KIT (unknown origin) transfected in mouse BAF3 cells assessed as growth inhibition after 72 hrs by CCK8 assay; type: cell-based; conditions: baf3, 72 h
Outline: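 IL-3 independent BaF3 cells stably expressing tel-c-KIT wt or tel-c-KIT T670I, grown in RPMI 1640 with 10% FBS, 2% L-glutamine, 37 °C, 5% CO2. Suspension cells at 1.5 to 5 × 10^4 cells/mL mixed with serial compound dilutions and incubated 72 h. Viability read by CCK-8 absorbance at 450 nm, normalized to DMSO; GI50 from curve fit. Selectivity is wt GI50 over T670I GI50.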

[4] = system: Mast/stem cell growth factor receptor Kit (Homo sapiens), P10721 [V559A]; assay: Inhibition of TEL fused c-KIT V559A mutant (unknown origin) transfected in mouse BAF3 cells assessed as growth inhibition after 72 hrs by CCK8 assay; type: cell-based; outline: as §1
[5] = system: Mast/stem cell growth factor receptor Kit (Homo sapiens), P10721 [UNDEFINED MUTATION]; conditions: GISTT1, 1 uM
[6] = Antiproliferative activity against human GIST48B cells incubated for 72 hrs by CCK8 assay; type: functional; outline: as §2
[7] = system: Mast/stem cell growth factor receptor Kit (Homo sapiens), P10721 [L576P]; assay: Inhibition of TEL fused c-KIT L576P mutant (unknown origin) transfected in mouse BAF3 cells assessed as growth inhibition after 72 hrs by CCK8 assay; type: cell-based; outline: as §1
[8] = system: Mast/stem cell growth factor receptor Kit (Homo sapiens), P10721 [UNDEFINED MUTATION]; conditions: 1 uM
[9] = system: Mast/stem cell growth factor receptor Kit (Homo sapiens), P10721 [D820E]; assay: Inhibition of TEL fused c-KIT D820E mutant (unknown origin) transfected in mouse BAF3 cells assessed as growth inhibition after 72 hrs by CCK8 assay; type: cell-based; outline: as §1
[10] = Antiproliferative activity against human GIST5R cells harboring c-KIT 560 to 578 deletion/T670I double mutant incubated for 72 hrs by CCK8 assay; type: functional; outline: as §2
[11] = system: GISTT1; assay: Antiproliferative activity against human GISTT1 cells harboring c-KIT 560 to 578 deletion mutant incubated for 72 hrs by CCK8 assay; type: functional; conditions: GISTT1, 72 h; outline: as §2
[12] = system: Mast/stem cell growth factor receptor Kit (Homo sapiens), P10721 [V654A]; assay: Inhibition of TEL fused c-KIT V654A mutant (unknown origin) transfected in mouse BAF3 cells assessed as growth inhibition after 72 hrs by CCK8 assay; type: cell-based; outline: as §1
[13] = system: GIST882; assay: Antiproliferative activity against human GIST882 cells harboring c-KIT K642E mutant incubated for 72 hrs by CCK8 assay; type: functional; conditions: GIST882, 72 h; outline: as §2
[14] = system: Mast/stem cell growth factor receptor Kit (Homo sapiens), P10721 [UNDEFINED MUTATION]; conditions: GISTT1, 1 uM; remark: listed apart in the source
[15] = Antitumor activity against human GIST5R cells xenografted in nude mouse assessed as tumor weight at 100 mg/kg, po administered […] via gavage for 28 days (reference value: 0.59g); type: functional
Outline: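 Female nu/nu mice (5 weeks old) given subcutaneous right-flank GIST-5R cells in Matrigel. Dosing began at tumors of 200-400 mm3; randomized, 4 mice per group. Daily oral dosing (QD) at 25, 50 or 100 mg/kg in 0.5% methylcellulose/0.4% Tween80, or vehicle alone, for 28 days. Body weight and tumor volume, (W²×L)/2, measured daily; mean±SEM.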

Mast/stem cell growth factor receptor Kit (Homo sapiens), P10721 [UNDEFINED MUTATION], sequence (P10721 whole entry, looked up, stated change not applied, the tested form may be a part): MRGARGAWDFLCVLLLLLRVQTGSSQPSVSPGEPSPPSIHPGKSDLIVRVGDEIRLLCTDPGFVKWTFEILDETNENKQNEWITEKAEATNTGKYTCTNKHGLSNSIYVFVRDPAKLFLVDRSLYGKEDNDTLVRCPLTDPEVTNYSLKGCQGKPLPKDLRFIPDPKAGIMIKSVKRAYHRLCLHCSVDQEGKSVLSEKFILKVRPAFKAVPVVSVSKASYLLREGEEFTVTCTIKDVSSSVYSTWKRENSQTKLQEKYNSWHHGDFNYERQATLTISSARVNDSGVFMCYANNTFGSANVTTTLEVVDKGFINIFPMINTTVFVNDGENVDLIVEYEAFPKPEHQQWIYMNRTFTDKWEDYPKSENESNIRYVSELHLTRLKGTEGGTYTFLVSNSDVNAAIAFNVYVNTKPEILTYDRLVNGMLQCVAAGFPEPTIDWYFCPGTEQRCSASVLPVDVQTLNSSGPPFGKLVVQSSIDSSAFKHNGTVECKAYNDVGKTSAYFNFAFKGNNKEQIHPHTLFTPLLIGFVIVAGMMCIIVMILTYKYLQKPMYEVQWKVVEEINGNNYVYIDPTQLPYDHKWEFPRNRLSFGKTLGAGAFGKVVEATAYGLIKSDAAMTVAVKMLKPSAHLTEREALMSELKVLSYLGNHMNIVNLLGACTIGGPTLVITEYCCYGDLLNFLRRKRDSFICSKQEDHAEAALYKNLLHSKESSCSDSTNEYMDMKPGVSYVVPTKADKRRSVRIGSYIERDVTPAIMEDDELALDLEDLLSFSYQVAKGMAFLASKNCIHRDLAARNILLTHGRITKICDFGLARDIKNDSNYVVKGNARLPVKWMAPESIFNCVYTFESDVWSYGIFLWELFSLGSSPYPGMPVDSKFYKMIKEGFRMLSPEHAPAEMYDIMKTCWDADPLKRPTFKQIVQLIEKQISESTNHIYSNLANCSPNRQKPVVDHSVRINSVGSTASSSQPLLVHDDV
Mast/stem cell growth factor receptor Kit (Homo sapiens), P10721 [L576P], sequence (P10721 whole entry L576P, the tested form may be a part): as the sequence (P10721 whole entry, looked up, stated change not applied, the tested form may be a part) above, with L576P counted along it
Mast/stem cell growth factor receptor Kit (Homo sapiens), P10721 [V559G], sequence (P10721 whole entry V559G, the tested form may be a part): as the sequence (P10721 whole entry, looked up, stated change not applied, the tested form may be a part) above, with V559G counted along it
Mast/stem cell growth factor receptor Kit (Homo sapiens), P10721 [D820E], sequence (P10721 whole entry D820E, the tested form may be a part): as the sequence (P10721 whole entry, looked up, stated change not applied, the tested form may be a part) above, with D820E counted along it
Mast/stem cell growth factor receptor Kit (Homo sapiens), P10721 [V654A], sequence (P10721 whole entry V654A, the tested form may be a part): as the sequence (P10721 whole entry, looked up, stated change not applied, the tested form may be a part) above, with V654A counted along it
Mast/stem cell growth factor receptor Kit (Homo sapiens), P10721 [V559A], sequence (P10721 whole entry V559A, the tested form may be a part): as the sequence (P10721 whole entry, looked up, stated change not applied, the tested form may be a part) above, with V559A counted along it
Mast/stem cell growth factor receptor Kit, sequence (P10721 whole entry, the tested form may be a part): as the sequence (P10721 whole entry, looked up, stated change not applied, the tested form may be a part) above

GI50 [1]: 1 nM | GI50 [3]: 364 nM | GI50 [4]: 5 nM | inhibition [5]: inactive | GI50 [7]: 115 nM | inhibition [8]: inactive | GI50 [9]: 267 nM | GI50 [12]: 2300 nM | inhibition [14]: inactive
Structure (SMILES): Cc1ccc(NC(=O)c2ccc(CN3CCN(C)CC3)cc2)cc1Nc1nccc(-c2cccnc2)n1 [IMATINIB]
GI50 [2]: > 10 µM | GI50 [6]: > 10 µM | GI50 [10]: > 10 µM | GI50 [11]: 26 nM | GI50 [13]: 58 nM | Activity [15]: 0.41 g
